The list is not random: actives were taken first. Their share in the collection is about 3.7%.
KCNQ1 act = potentiators or activators of human KCNQ1 potassium channel | CHO-K1 KCNQ1, thallium flux FluxOR fluorescence; active compounds read high | B-score at 10 µM | 310,000 compounds, 0.35% hits | AID 2648;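 active = fluorescence ratio B-score, a plate-corrected score, at least three library SD, with initial intensity B-score within 5 SD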
Target sequence (P51787 whole entry, looked up): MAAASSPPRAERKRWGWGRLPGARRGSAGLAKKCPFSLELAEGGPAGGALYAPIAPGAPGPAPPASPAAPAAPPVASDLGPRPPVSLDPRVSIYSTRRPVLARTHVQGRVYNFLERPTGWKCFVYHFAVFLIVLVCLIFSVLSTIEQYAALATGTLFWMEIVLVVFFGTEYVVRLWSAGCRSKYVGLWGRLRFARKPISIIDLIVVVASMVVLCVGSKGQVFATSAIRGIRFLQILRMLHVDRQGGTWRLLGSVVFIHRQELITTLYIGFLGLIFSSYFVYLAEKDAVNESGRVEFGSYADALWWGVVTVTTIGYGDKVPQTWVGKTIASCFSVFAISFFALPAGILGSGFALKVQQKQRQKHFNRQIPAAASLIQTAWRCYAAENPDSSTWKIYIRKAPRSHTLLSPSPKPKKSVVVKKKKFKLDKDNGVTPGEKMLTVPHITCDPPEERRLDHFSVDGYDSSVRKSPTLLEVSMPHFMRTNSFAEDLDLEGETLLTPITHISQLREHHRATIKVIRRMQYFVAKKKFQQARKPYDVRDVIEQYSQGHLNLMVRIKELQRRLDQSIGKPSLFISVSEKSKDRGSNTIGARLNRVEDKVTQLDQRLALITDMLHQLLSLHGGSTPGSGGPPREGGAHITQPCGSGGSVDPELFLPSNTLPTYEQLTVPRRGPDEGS
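assay system = CHO-K1 cells stably expressing KCNQ1 | medium = assay buffer, equal DMSO in all wells | timing = 37 °C overnight plating, 90-min dark dye load, 20-min compound pretreatment | measured by = kinetic FluxOR thallium fluorescence, 10-s 1-Hz baseline, 110-s post-stimulus read | measure = fluorescence change relative to baseline, converted to B score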
KCNK3 inh = human KCNK3 channel inhibition, primary screen; 340,000 compounds, 0.84% hits; O14649; AID 602410; B-score at 10 µM; CHO-KCNK3 thallium flux, FluxOR fluorescence; active compounds read low;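 active = B-score under library mean minus 4 SD, starting fluorescence ratio at most library mean plus 5 SD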;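 note: more negative B-score means stronger inhibition of thallium flux through KCNK3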
KCNQ1 block = human KCNQ1 channel inhibition. P51787. CHO-K1 KCNQ1, FluxOR thallium flux fluorescence; active compounds read high. B-score at 10 µM. 310,000 compounds, 1.3% hits. AID 2642;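 active = compounds whose thallium flux B-score, printed positive for inhibition, exceeds three library SD while starting fluorescence stays within three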;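 note: channel opened by potassium depolarization with thallium stimulus after 20 min compound exposure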
Kir21 inh = Kir2.1 (mouse) channel inhibition; HEK293-Kir2.1, FluxOR thallium flux fluorescence; active compounds read low; B-score at 10 µM; 310,000 compounds, 0.85% hits; AID 1672;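 active = fluorescence ratio B-score at or below minus 3 SD of library scores, with starting-brightness B-score within 2 SD, cut at about -4.2 in these data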;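 note: channel flux triggered by added potassium and thallium sulfate stimulus; B-score of peak minus minimum fluorescence over baseline after thallium stimulus; more negative B-score means stronger Kir2.1 block with less thallium influx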
KCNK9 block = blocks the human KCNK9 two-pore domain potassium channel | Q9NPC2 | AID 488922 | B-score at 10 µM | 310,000 compounds, 1.2% hits | HEK293 KCNK9, FluxOR thallium flux fluorescence; active compounds read low;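 active = ratio B-score over 3 SD below the library mean, with starting fluorescence within 5 SD of its mean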;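 note: negative B-score means less thallium flux so channel inhibition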
hERG protect = hERG (human) protection from proarrhythmic block | CHO-hERG, FluxOR thallium flux, dofetilide IC70 present | activation (rescue from dofetilide block), less the hit threshold, % at 10 µM | 310,000 compounds, 0.51% hits | AID 1511;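 active = activation above the mean of controls blocked by dofetilide plus 5 SD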;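 note: thallium influx through hERG after potassium depolarization seen as dye fluorescence rise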
The depositor's hits bear a star; i = inactive; · = no result given.

SMILES	KCNQ1 act	KCNK3 inh	KCNQ1 block	Kir21 inh	KCNK9 block	hERG protect
CCN(C1CCCCC1)S(=O)(=O)CCNC(=O)c1ccccc1	i	i	i	-1.6	i	-10
O=C(Nc1ccc(Cl)c(Cl)c1)OCCNC(=O)c1ccncc1	i	i	i	-2.7	i	-7
N#Cc1ccc(-c2ccc(OCC(=O)NN=Cc3ccncc3)cc2)cc1	·	i	·	·	·	·
O=C(c1ccc(-c2ccccc2)cc1)C1CCCN(C(=O)c2ccncc2)C1 (stereo unspecified)	i	i	i	0.73	i	-12
CNCc1ccccc1Sc1cccc2ccccc12	8*	i	i	-15*	i	-14
CC(C)(c1ccccc1)c1ccc(OCC(O)CNC2CCN(Cc3ccccc3)CC2)cc1 (stereo unspecified)	i	i	8*	-4.9*	-7.5*	-30
CCOc1ccc(C(c2c(NC(=O)c3ccco3)sc(C)c2C)N2CCOCC2)cc1 (stereo unspecified)	·	-11*	·	·	·	·
COc1ccc(NC(=O)CN(C)CCOc2ccc(Cl)cc2)cc1OC	i	i	i	-1.3	i	-4
CCCCn1c(N)c(N(CCOC)C(=O)c2cccc(S(=O)(=O)N(C)c3ccc(C)cc3)c2)c(=O)[nH]c1=O	i	i	i	0.48	i	-11
Cc1[nH]c2ccccc2c1/C=N/NC(=S)NCc1ccccc1	i	i	6*	1.6	i	-4
CCn1c2c(c(=N)c3c1CCC3)CCC2	i	i	i	0.12	i	-4
COc1ccc(Br)cc1CN(C)CC(=O)Nc1cccc(S(N)(=O)=O)c1	i	i	i	-4.6*	i	-9
CC(C)N(Cc1ccccc1)C(=S)Nc1ccc(F)cc1	i	i	i	-0.29	i	14*
C=CCc1ccc(OCCOCCN(C)C)c(OC)c1	i	i	i	-0.24	i	-3
CC1CCCN(C(=O)c2ccc(-c3ccccc3Cl)o2)C1 (stereo unspecified)	i	i	i	-0.32	i	-10
Oc1ccc(N=Nc2ccccc2)o1	i	i	i	-2.4	i	-1
CO/N=C(/CS(=O)Cc1ccccc1Cl)c1ccc(Cl)cc1Cl (stereo unspecified)	i	i	i	-5*	i	-1
CCOc1ccc(/C=C2\SC(=S)NC2=O)cc1OC	i	i	i	1.2	i	-12
CCC(C)NCCOCCOc1ccc(Cl)c2ccccc12 (stereo unspecified)	i	i	i	-9.7*	i	-15
CC(C)N1CC=C2C(C#N)=C(N)C(C#N)(C#N)[C@H](c3ccoc3)[C@H]2C1	i	·	7*	-4.3	i	-12
Cn1c(=S)[nH]c2scc(-c3cccs3)c2c1=O	66*	i	i	-0.02	i	58*
O=C(c1cccc(C(F)(F)F)c1)C1CCCN(Cc2cccn2-c2ccccn2)C1 (stereo unspecified)	i	i	8*	-0.39	i	-19
CCCOc1ccc(C(=O)Nn2c(C)nc3ccccc3c2=O)cc1	i	i	i	0.67	i	6.5*
CCN(CC)S(=O)(=O)c1ccc(N2CCOCC2)c(NC(=O)c2ccccc2)c1	i	i	i	0.42	i	-15
CCOC(=O)c1ccc(S(=O)(=O)N2CCN(CC(O)COc3ccc(C#N)cc3)CC2)cc1 (stereo unspecified)	i	i	i	2.2	i	-10
Cc1ccc(N2C(=O)CC(Cc3cc(C)cc(C)c3)C2=O)cc1 (stereo unspecified)	i	i	i	1.1	i	-12
CCCCOc1ccc(-c2nnn(C(C)C(=O)OCC)n2)cc1 (stereo unspecified)	i	i	i	-0.06	-7.2*	-3

Screening data deposited in PubChem by Johns Hopkins Ion Channel Center.
